OX1R antag-1 – human HCRTR1 antagonism; O43613; CHO/OX1R cells, Fluo-8 calcium fluorescence, orexin A; inhibition, % at 5 µM; 0.43% of 330,000 active; AID 434989;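 active means inhibition above its plate's threshold, mean inhibition of all tested compounds on the plate plus 3 SD, cut at about 37% in these data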
TAAR1 antagonist – human TAAR1 antagonism; inhibition, % at 3 µM; 1.5% of 360,000 active; AID 624466; Q96RJ0; CHO RD-HGA16 TAAR1, Fluo-8 calcium fluorescence, antagonist;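 active means inhibition above a per-plate cutoff, the mean inhibition of test compounds on that plate plus 3 SD, cut at about 49% in these data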
Target sequence (Q96RJ0 whole entry, looked up): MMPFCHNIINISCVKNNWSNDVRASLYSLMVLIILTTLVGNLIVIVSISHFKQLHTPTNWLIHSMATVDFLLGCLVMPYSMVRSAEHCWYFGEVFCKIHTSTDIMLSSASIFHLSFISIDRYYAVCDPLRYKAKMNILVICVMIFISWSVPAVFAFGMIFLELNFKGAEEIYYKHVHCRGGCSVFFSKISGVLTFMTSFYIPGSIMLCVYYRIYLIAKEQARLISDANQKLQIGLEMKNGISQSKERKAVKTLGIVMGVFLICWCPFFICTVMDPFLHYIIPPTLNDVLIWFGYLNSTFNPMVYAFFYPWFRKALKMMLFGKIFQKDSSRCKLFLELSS
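Test system: CHO RD-HGA16 cells bearing hTAAR1 | Reagent: β-PEA, EC80 | Compound dosing: 3 µM, single point | Schedule: Dye loading 75 min at 37 °C, then 30 min room temperature | Signal: Calcium fluorescence with Fluo-8 | Evaluation: Percent inhibition of PEA-evoked calcium signal, max/basal emission ratio | Control set: DMSO-only wells and EC80 β-PEA-stimulated wells | Repeats: Singlicate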
OX1R antag-2 – OX1R (human) antagonism. O43613. OX1R-expressing cells, FRET antagonist read-out. inhibition, % at 6.6 µM. 1.8% of 330,000 active. AID 485270; in the data active means inhibition mostly above about 38%, no sharp cut-off; inactive means mostly below about 40%
GalR3 antagonist – antagonists of human GalR3 | HEK293 GalR3-CNG cAMP membrane potential fluorescence; galR3 body fused to GalR1 C-terminus | inhibition, % at 3 µM | 0.44% of 360,000 active;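 active means inhibition above the screen-wide average plus 3 SD, cut at about 13% in these data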;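 further: forskolin and galanin both at EC90 stimulate the cells; cAMP rise reported by CNG channel membrane potential dye signal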
Target sequence (O60755 1-299 limits assumed): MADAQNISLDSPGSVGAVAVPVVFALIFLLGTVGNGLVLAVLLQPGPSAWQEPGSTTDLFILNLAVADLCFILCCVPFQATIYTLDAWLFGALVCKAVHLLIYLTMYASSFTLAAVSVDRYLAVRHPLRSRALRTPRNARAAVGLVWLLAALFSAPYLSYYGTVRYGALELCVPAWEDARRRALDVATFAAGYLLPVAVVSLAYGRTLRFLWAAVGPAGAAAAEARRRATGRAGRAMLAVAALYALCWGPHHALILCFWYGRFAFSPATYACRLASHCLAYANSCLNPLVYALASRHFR
CHO parental Ca – counter-screen for OX1R antagonists: effect in parental CHO cells. parental CHO-K1, ATP-induced calcium, Fluo-8 fluorescence. inhibition, % at 5.6 µM. 0.63% of 330,000 active;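 active means inhibition above that plate's mean sample inhibition plus 3 SD, cut at about 26% in these data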
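Assay system: parental CHO cells; Read-out basis: percent inhibition of ATP-evoked calcium rise, normalized to controls; Benchmarks: ATP and no-ATP DMSO wells; Compound dosing: single nominal dose of 5.6 µM per compound; Signal: Fluo-8 calcium dye fluorescence; Also added: ATP as calcium-mobilizing challenge; Repeats: singlicate.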
TAAR1 agonist – agonists of human TAAR1. Q96RJ0. CHO RD-HGA16 TAAR1, Fluo-8 calcium fluorescence; vehicle wells 0%, saturating PEA agonist 100%. activation, % at 3 µM. 0.99% of 360,000 active;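 active means activation above the mean activation of all test compounds in the run plus 3 SD, cut at about 38% in these data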
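Assay system – CHO-derived RD-HGA16 cells with stable Gα16 and human TAAR1 · Compound dosing – one-point dosing at 3 µM (nominal) · Incubation – 17-24 h seeding, 75 min 37 °C dye, 30 min RT · Measured by – kinetic Fluo-8 calcium fluorescence · Control set – DMSO vehicle as 0%, PEA at EC100 as 100% · Repeats – single well for each compound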
A number is an active result; – = inactive; · = not tested or not shown. Sampled rows, rich in hits. Any-hit rate of the full collection: about 4.2%.

SMILES	OX1R antag-1	TAAR1 antagonist	OX1R antag-2	GalR3 antagonist	CHO parental Ca	TAAR1 agonist
N#Cc1ccccc1Cn1c(=O)n(Cc2ccc(C(=O)NCc3ccco3)cc2)c(=O)c2sccc21	–	–	–	–	–	–
CC(C)CC(=O)N1CCN(S(=O)(=O)c2ccc(C3CCCCC3)cc2)CC1	–	–	–	–	–	–
CN(Cc1ccco1)S(=O)(=O)c1nnc(NC(=O)c2cccc(Cl)c2)s1	–	–	–	–	29	–
CCN1CCc2nc3sc(C(=O)Nc4cccnc4Cl)c(N)c3cc2C1	–	–	–	–	–	–
O=C(NCc1ccccn1)Nc1cccc(Cl)c1	–	–	–	–	–	–
CCN(CC)S(=O)(=O)c1ccc(O)c(NC(=O)c2cc(-c3cc(OC)c(OC)c(OC)c3)nc3ccccc23)c1	–	·	68	·	–	·
Cc1ccc(C)c(N2CCN(C(=O)C3CCN(S(=O)(=O)c4cccc5nsnc45)CC3)CC2)c1	–	54	–	–	–	–
O=C(NCCCc1ccccc1)c1cncc(Br)c1	–	–	–	–	–	–
CCC(=O)NC(=S)Nc1ccc(NC(=O)COc2ccc(Cl)c(C)c2)cc1	–	–	–	–	–	–
COc1cc(-c2cc(NC(C)=O)c3ncc(-c4ccc(F)cc4)n3c2)cc(OC)c1OC	·	52.0	·	–	·	–
CC[C@@]1(C(=O)OC)N[C@H](CN(C)C(=O)c2ccc(F)cc2)[C@@H]2C(=O)N(Cc3ccccc3)C(=O)[C@@H]21	–	–	–	–	–	–
O=C(C[n+]1cc(-c2ccc(Cl)cc2)n2c1CCC2)N1c2ccccc2Sc2ccccc21	–	–	–	–	–	–
COc1ccccc1NC(=O)c1cc(-c2ccc(OC)c(OC)c2)nc2ccccc12	·	55	·	–	·	–
c1ccc2c(c1)[nH]c1c(N3CCC4(CC3)OCCO4)ncnc12	–	·	65.7	·	59.9	·
CC1(C(=O)Nc2cnc3ccccc3c2)CCN1Cc1cc2ccccc2o1 (configuration not stated)	·	49	·	–	·	–
CN1C(=O)/C(=C/c2coc3ccc(O)cc3c2=O)SC1=S	–	–	–	–	–	–
Cc1csc(NC(=O)CSc2nnc(NC(=O)NC(C)(C)C)s2)n1	–	–	–	–	–	–
CCCCN(C)CCNC(=O)C1CCN(S(=O)(=O)c2cccc3nsnc23)CC1	–	–	49	–	–	–
Cc1c(C(=O)N2CCN(C(=O)c3ccco3)CC2)sc2nc(-c3ccc(F)cc3)cn12	–	–	–	·	–	–
COc1ccccc1CNC(=O)COc1cc2c(c3oc(=O)cc(C)c13)CCC(C)(C)O2	–	53	–	–	–	–
CCOC(=O)c1cc2c(=O)n3ccccc3nc2n(Cc2ccco2)c1=NC(=O)c1cccnc1	–	–	52	–	–	–
COc1ccc(CCN2C(=O)C(Oc3ccccc3C)C2c2ccc3c(c2)OCO3)cc1 (configuration not stated)	–	56	–	–	–	–
Cc1ccc(NC(=O)c2nc(S(=O)(=O)Cc3ccccc3)ncc2Cl)cc1	–	–	–	–	39	–
CCN(CC)C(=O)CSc1nc(-c2cccs2)cc(-c2cccs2)c1C#N	–	61	–	–	58	–
CCOC(=O)c1nn(-c2ccc(Cl)cc2Cl)c(=N)c(C#N)c1C	–	·	–	·	–	·
SMILES	OX1R antag-1	TAAR1 antagonist	OX1R antag-2	GalR3 antagonist	CHO parental Ca	TAAR1 agonist
c1ccc(-c2nc(NCc3cccnc3)c3ccccc3n2)cc1	–	·	49	·	–	·
CCOC(=O)c1nc(Nc2ccc(Nc3ccccc3)cc2)c2ccccc2n1	·	63	·	–	·	–
COc1cc(NC(=O)c2ccc3c(c2)OCO3)c2ncccc2c1	–	–	67	–	–	–
O=C(O)CN1C(=O)/C(=C/c2ccccc2Cl)Oc2ccccc21	–	–	–	–	–	–
Cc1ccccc1C(=O)Oc1ccc2ccc(O)cc2c1	–	–	–	–	66	–
c1ccc(-c2nc3c(ccc4ccccc43)[nH]2)nc1	–	–	71	–	–	–
CCOC(=O)c1cc2c(=O)n3cccc(C)c3nc2n(Cc2ccco2)c1=NC(=O)c1cccnc1	·	–	·	–	·	–
CCOc1ccc(NC(=O)CC(=O)Nc2ccc(OCC)cc2)cc1	–	–	–	–	–	–
COc1ccc(CN2CCc3ccc(NC(=O)CCc4ccccc4OC)cc3C2)c(O)c1	–	59	–	–	–	–
CCOC(=O)N1CCC(=NNc2ccc(S(N)(=O)=O)cc2[N+](=O)[O-])CC1	–	–	59	–	–	–
CN(C)c1ccc(/C=[N+](\[O-])C2SC(=S)N(C)C2(C)C)cc1 (configuration not stated)	–	–	–	–	–	–
Cc1ccc(C(=O)OCC(=O)NCCc2ccccc2)cc1C	–	–	–	–	–	–
Cc1cccc(N2CCN(C(=O)c3ccc(NS(=O)(=O)c4ccc5[nH]c(=O)[nH]c5c4)cc3)CC2)c1C	–	–	–	–	–	–
COc1ccc(Br)cc1/C=C/C(=O)c1ccc(NC(C)=O)cc1	–	56.1	–	–	–	–
C=CCN(CC=C)CCOc1ccc2ccccc2c1	–	–	–	–	–	38.6
COc1ccc(-c2nc(CS(=O)(=O)CC(=O)Nc3cccc(C(C)=O)c3)c(C)o2)cc1	–	–	–	–	–	–
COc1ccc(C(=O)c2cnc(/N=C/N(C)C)s2)cc1	–	–	46	–	–	–
OC(CNCCc1ccc(C(F)(F)F)cc1)COC(c1ccccc1)c1ccccc1 (configuration not stated)	49	–	–	–	89	–
Cc1cc(=O)[nH]c(N2CCc3ccccc3C2)n1	–	–	–	–	–	–
Brc1ccc(-c2nc(-c3ccncc3)no2)cc1	–	–	–	–	–	–
CC1(C)C(=O)Nc2ccccc2N1C(=O)COC(=O)c1cc(S(C)(=O)=O)ccc1Cl	·	–	·	–	·	–
COCCNC(=O)c1ccc2c(c1)C(=O)c1ccccc1-2	–	–	37	–	–	–
COc1cc(NC(=O)c2ccco2)c(C(=O)OCC(=O)c2c[nH]c3ccccc23)cc1OC	–	62	–	–	–	–
CCC(CC)=NNc1ccc(S(N)(=O)=O)cc1[N+](=O)[O-]	–	–	46	–	–	–
S=C(NCCc1ccccc1)N1CCc2ccccc2C1	–	–	–	–	–	–
